Source: ChEMBL document CHEMBL1142960, “Synthesis and structure-activity relationships for 2,4-dinitrobenzamide-5-mustards as prodrugs for the Escherichia coli nfsB nitroreductase in gene therapy” (J Med Chem, 2007)
Values after ≈ are worked out from the molar mass of the structure shown.

Test system: not listed separately
Experiment: Partition coefficient at pH 7.4 by shake-flask method
Type: physicochemical
Details: octanol/water
Procedure, shortened: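 Octanol-water partition coefficient by shake-flask at pH 7.4, reported with SEM.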

Compound	logD
O=C(NCCO)c1cc(N(CCCl)CCCl)c([N+](=O)[O-])cc1[N+](=O)[O-]	1.38
O=C(NCCN1CCOCC1)c1cc(N(CCCl)CCCl)c([N+](=O)[O-])cc1[N+](=O)[O-]	1.6

Test system: V79
Experiment: Antiproliferative activity against chinese hamster wild-type V79 NTR-ve cells after 18 hrs
Type: functional, cell-based
Details: Cricetulus griseus, V79, 18 h

Compound	IC50 [µM]
O=C(NCCO)c1cc(N(CCCl)CCCl)c([N+](=O)[O-])cc1[N+](=O)[O-]	312
O=C(NCCN1CCOCC1)c1cc(N(CCCl)CCCl)c([N+](=O)[O-])cc1[N+](=O)[O-]	201

Test system: V79
Experiment: Antiproliferative activity against chinese hamster V79 NTRpuro cells after 18 hrs
Type: functional, cell-based
Details: Cricetulus griseus, V79, 18 h

Compound	IC50 [µM]
O=C(NCCO)c1cc(N(CCCl)CCCl)c([N+](=O)[O-])cc1[N+](=O)[O-]	12
O=C(NCCN1CCOCC1)c1cc(N(CCCl)CCCl)c([N+](=O)[O-])cc1[N+](=O)[O-]	130

Test system: V79
Experiment: Selectivity ratio of IC50 for V79 NTR-ve cells to IC50 for V79 NTRpuro cells
Type: functional, Cricetulus griseus
Details: not given

Compound	Ratio IC50
O=C(NCCO)c1cc(N(CCCl)CCCl)c([N+](=O)[O-])cc1[N+](=O)[O-]	59
O=C(NCCN1CCOCC1)c1cc(N(CCCl)CCCl)c([N+](=O)[O-])cc1[N+](=O)[O-]	1.6

Test system: EMT6
Experiment: Antiproliferative activity against mouse wild type EMT6 NTR-ve cells after 18 hrs
Type: functional, cell-based
Details: EMT6, 18 h

Compound	IC50 [µM]
O=C(NCCO)c1cc(N(CCCl)CCCl)c([N+](=O)[O-])cc1[N+](=O)[O-]	570
O=C(NCCN1CCOCC1)c1cc(N(CCCl)CCCl)c([N+](=O)[O-])cc1[N+](=O)[O-]	242

Test system: EMT6
Experiment: Antiproliferative activity against mouse EMT6 NTRpuro cells after 18 hrs
Type: functional, cell-based
Details: EMT6, 18 h

Compound	IC50 [µM]
O=C(NCCO)c1cc(N(CCCl)CCCl)c([N+](=O)[O-])cc1[N+](=O)[O-]	1.52
O=C(NCCN1CCOCC1)c1cc(N(CCCl)CCCl)c([N+](=O)[O-])cc1[N+](=O)[O-]	30

Test system: EMT6
Experiment: Selectivity ratio of IC50 for EMT6 NTR-ve cells to IC50 forEMT6 NTRpuro cells
Type: functional, Mus musculus
Details: not given

Compound	Ratio IC50
O=C(NCCO)c1cc(N(CCCl)CCCl)c([N+](=O)[O-])cc1[N+](=O)[O-]	386
O=C(NCCN1CCOCC1)c1cc(N(CCCl)CCCl)c([N+](=O)[O-])cc1[N+](=O)[O-]	8.9

Test system: WiDr
Experiment: Antiproliferative activity against human wild type WiDr NTR-ve cells after 18 hrs
Type: functional, cell-based
Details: not given

Compound	IC50 [µM]
O=C(NCCO)c1cc(N(CCCl)CCCl)c([N+](=O)[O-])cc1[N+](=O)[O-]	666
O=C(NCCN1CCOCC1)c1cc(N(CCCl)CCCl)c([N+](=O)[O-])cc1[N+](=O)[O-]	243

Test system: WiDr
Experiment: Antiproliferative activity against human WiDr NTRneo cells after 18 hrs
Type: functional, cell-based
Details: not given

Compound	IC50 [µM]
O=C(NCCO)c1cc(N(CCCl)CCCl)c([N+](=O)[O-])cc1[N+](=O)[O-]	10
O=C(NCCN1CCOCC1)c1cc(N(CCCl)CCCl)c([N+](=O)[O-])cc1[N+](=O)[O-]	149

Test system: WiDr
Experiment: Selectivity ratio of IC50 for WiDr NTR-ve cells to IC50 for WiDr NTRneo cells
Type: functional, Homo sapiens
Details: not given

Compound	Ratio IC50
O=C(NCCO)c1cc(N(CCCl)CCCl)c([N+](=O)[O-])cc1[N+](=O)[O-]	65
O=C(NCCN1CCOCC1)c1cc(N(CCCl)CCCl)c([N+](=O)[O-])cc1[N+](=O)[O-]	1.7

Test system: not listed separately
Experiment: Antiproliferative activity against human wild type Skov3 NTR-ve cells after 18 hrs
Type: functional, cell-based
Details: not given

Compound	IC50 [µM]
O=C(NCCO)c1cc(N(CCCl)CCCl)c([N+](=O)[O-])cc1[N+](=O)[O-]	1250
O=C(NCCN1CCOCC1)c1cc(N(CCCl)CCCl)c([N+](=O)[O-])cc1[N+](=O)[O-]	383

Test system: V79
Experiment: Clonogenic survival of V79 NTRoua cells after 5 hrs by MCL assay
Type: functional, Cricetulus griseus
Details: not given

Compound	Activity [µM]
O=C(NCCO)c1cc(N(CCCl)CCCl)c([N+](=O)[O-])cc1[N+](=O)[O-]	>1000
O=C(NCCN1CCOCC1)c1cc(N(CCCl)CCCl)c([N+](=O)[O-])cc1[N+](=O)[O-]	3500

Test system: not listed separately
Experiment: Antiproliferative activity against human Skov3 NTRneo cells after 18 hrs
Type: functional, cell-based
Details: SK-OV-3, 18 h

Compound	IC50 [µM]
O=C(NCCO)c1cc(N(CCCl)CCCl)c([N+](=O)[O-])cc1[N+](=O)[O-]	5.9
O=C(NCCN1CCOCC1)c1cc(N(CCCl)CCCl)c([N+](=O)[O-])cc1[N+](=O)[O-]	82

Test system: not listed separately
Experiment: Selectivity ratio of IC50 for Skov3 NTR-ve cells to IC50 for Skov3 NTRneo cells
Type: functional, Homo sapiens
Details: not given

Compound	Ratio IC50
O=C(NCCO)c1cc(N(CCCl)CCCl)c([N+](=O)[O-])cc1[N+](=O)[O-]	230
O=C(NCCN1CCOCC1)c1cc(N(CCCl)CCCl)c([N+](=O)[O-])cc1[N+](=O)[O-]	5

Test system: V79
Experiment: Clonogenic survival of 3% V79 NTRpuro cells in co-cultures with 97% V79 NTRoua after 5 hrs by MCL assay
Type: functional, Cricetulus griseus
Details: not given
Procedure, shortened: (§1)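 Multicellular layer cocultures of 3% V79-NTRpuro activators and 97% V79oua NTR-ve targets (ouabain-resistant), exposed to prodrug for 5 h. MCLs were then trypsin-dissociated and plated in ouabain or puromycin selective media for clonogenic survival. C10 (10% survival) interpolated for activators and targets; AC/TC ratio derived. Mean with SEM or range over independent experiments.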

Compound	Activity [µM]
O=C(NCCO)c1cc(N(CCCl)CCCl)c([N+](=O)[O-])cc1[N+](=O)[O-]	95
O=C(NCCN1CCOCC1)c1cc(N(CCCl)CCCl)c([N+](=O)[O-])cc1[N+](=O)[O-]	1500

Test system: V79
Experiment: Clonogenic survival of 97% V79 NTRoua cells in co-cultures with 3% V79 NTRpuro cells after 5 hrs by MCL assay
Type: functional, Cricetulus griseus
Details: not given
Procedure, shortened: as §1

Compound	Activity [µM]
O=C(NCCO)c1cc(N(CCCl)CCCl)c([N+](=O)[O-])cc1[N+](=O)[O-]	210
O=C(NCCN1CCOCC1)c1cc(N(CCCl)CCCl)c([N+](=O)[O-])cc1[N+](=O)[O-]	3000

Test system: not listed separately
Experiment: Toxicity in ip dosed CD1 nude mouse in sodium acetate
Type: organism-based
Details: in vivo
Procedure, shortened: (§2)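 Maximum tolerated dose (MTD) determined in CD-1 nude mice after a single i.p. injection of prodrug, given in the vehicle named in each line.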

Compound	MTD [µmol/kg]
O=C(NCCN1CCOCC1)c1cc(N(CCCl)CCCl)c([N+](=O)[O-])cc1[N+](=O)[O-]	300

Test system: not listed separately
Experiment: Toxicity in ip dosed CD1 nude mouse in DMA/PEG
Type: organism-based
Details: in vivo
Procedure, shortened: as §2

Compound	MTD [µmol/kg]
O=C(NCCO)c1cc(N(CCCl)CCCl)c([N+](=O)[O-])cc1[N+](=O)[O-]	133

Test system: EMT6
Experiment: Antitumor activity against mixed mouse EMT6/EMT6 NTRpuro cells injected in CD1 nude mouse assessed as cell kill at 133 umol/kg, ip in DMA/PEG after 18 hrs
Type: functional
Details: not given

Compound	LCK
O=C(NCCO)c1cc(N(CCCl)CCCl)c([N+](=O)[O-])cc1[N+](=O)[O-]	>2.02

Test system: EMT6
Experiment: Antitumor activity against mixed mouse EMT6/EMT6 NTRpuro cells injected in CD1 nude mouse assessed as cell kill at 300 umol/kg, ip in acetate after 18 hrs
Type: functional
Details: not given

Compound	LCK
O=C(NCCN1CCOCC1)c1cc(N(CCCl)CCCl)c([N+](=O)[O-])cc1[N+](=O)[O-]	0.07

Test system: WiDr
Experiment: Antitumor activity against human 100% WiDr NTRneo tumor cells injected in CD1 nude mouse assessed as growth delay at 300 umol/kg, ip in acetate
Type: functional
Details: not given
Procedure, shortened: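 WiDr-NTRneo tumours (100% NTR+ve, or 1:9 NTR+ve:NTR-ve mixtures) in CD-1 nude mice, given a single i.p. dose at MTD. Read-out is median growth delay to 15 mm mean diameter, plus tumours not palpable 100 days after treatment. Aziridine given at 200 µmol/kg as positive control in every experiment.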

Compound	Activity [days]
O=C(NCCN1CCOCC1)c1cc(N(CCCl)CCCl)c([N+](=O)[O-])cc1[N+](=O)[O-]	27

Test system: not listed separately
Experiment: Solubility in alpha MEM
Type: physicochemical
Details: not given
Procedure, shortened: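 Solubility (mM) in α-MEM with 5% fetal calf serum at ambient temperature, measured by HPLC.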

Compound	solubility [mM]
O=C(NCCO)c1cc(N(CCCl)CCCl)c([N+](=O)[O-])cc1[N+](=O)[O-]	1 (≈ 395 µg/mL)
O=C(NCCN1CCOCC1)c1cc(N(CCCl)CCCl)c([N+](=O)[O-])cc1[N+](=O)[O-]	5.2 (≈ 2410 µg/mL)

Test system: not listed separately
Experiment: Stability in alpha MEM at 37 degC after 24 hrs
Type: physicochemical
Details: read-out: Stability
Procedure, shortened: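 Percent parent compound remaining, by HPLC, after holding in α-MEM with 5% fetal calf serum at 37 °C for 24 h.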

Compound	remaining at 24 h [%]
O=C(NCCN1CCOCC1)c1cc(N(CCCl)CCCl)c([N+](=O)[O-])cc1[N+](=O)[O-]	100
